Measurements gathered from unrelated publications.
Each line is one published result; the experiments were not run side by side.
Target: Ephrin type-B receptor 1 (EPHB1, Homo sapiens, UniProt P54762)
Residues used in one study (P54762 18-984): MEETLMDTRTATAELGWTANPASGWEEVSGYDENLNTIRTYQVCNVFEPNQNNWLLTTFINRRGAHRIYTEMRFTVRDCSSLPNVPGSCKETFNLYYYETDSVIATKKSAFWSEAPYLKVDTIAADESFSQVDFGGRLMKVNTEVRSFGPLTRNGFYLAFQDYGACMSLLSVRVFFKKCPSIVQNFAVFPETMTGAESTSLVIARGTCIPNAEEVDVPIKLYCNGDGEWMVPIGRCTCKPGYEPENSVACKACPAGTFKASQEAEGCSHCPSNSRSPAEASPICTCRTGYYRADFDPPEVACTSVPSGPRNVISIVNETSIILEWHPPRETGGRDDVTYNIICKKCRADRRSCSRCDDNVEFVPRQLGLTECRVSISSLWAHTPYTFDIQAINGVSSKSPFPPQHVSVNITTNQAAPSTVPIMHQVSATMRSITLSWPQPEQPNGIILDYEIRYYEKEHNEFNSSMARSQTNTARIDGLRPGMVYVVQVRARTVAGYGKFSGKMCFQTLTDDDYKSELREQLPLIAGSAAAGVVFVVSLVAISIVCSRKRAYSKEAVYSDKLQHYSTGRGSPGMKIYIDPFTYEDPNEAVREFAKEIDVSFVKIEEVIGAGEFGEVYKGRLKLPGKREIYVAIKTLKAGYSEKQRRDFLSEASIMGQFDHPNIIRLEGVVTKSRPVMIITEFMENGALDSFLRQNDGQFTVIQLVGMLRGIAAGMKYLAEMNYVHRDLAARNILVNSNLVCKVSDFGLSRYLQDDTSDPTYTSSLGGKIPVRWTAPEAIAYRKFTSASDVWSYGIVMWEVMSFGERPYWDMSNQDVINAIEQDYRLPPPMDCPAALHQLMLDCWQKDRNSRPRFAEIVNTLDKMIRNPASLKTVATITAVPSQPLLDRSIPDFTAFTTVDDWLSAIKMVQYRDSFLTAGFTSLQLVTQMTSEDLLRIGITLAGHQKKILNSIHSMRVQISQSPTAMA

c1cncc(-c2cccc(Nc3nccc(NC4CCCCC4)n3)c2)c1  remaining binding (binding; competition with immobilised ligand; 10 µM): 81%
O=C(NCCCN1CCOCC1)c1ccc(Nc2nccc(-c3cc4ccccc4s3)n2)cc1  remaining binding (binding; competition with immobilised ligand; 1 µM): 77%
O=c1nc(-c2ccccn2)sc2ccccc12  remaining binding (cell-free assay; competition with immobilised ligand; 1 µM): 88%
CN(C)c1nccc(-c2cnn3ncccc23)n1  remaining binding (binding; 1 µM): 100%
FC(F)(F)Oc1cccc(-c2cnc3ccc(-c4ccncc4)nn23)c1  remaining binding (cell-free assay; competition with immobilised ligand; 5 µM): 82%
CNCc1ccccc1-c1csc([C@H](C)Nc2nc(C)nc3cc(OC)c(OC)cc23)c1  remaining binding (cell-free assay; competition with immobilised ligand; 1 µM): 100%
C[C@H]1CCN(c2nccc(-c3cnn4ncccc34)n2)C1  remaining binding (binding; 1 µM): 100%
O=C(c1ccc(Nc2ncc(Cl)c(-c3cc4ccccc4s3)n2)cc1)N1CCC(N2CCCC2)CC1  remaining binding (binding; competition with immobilised ligand; 1 µM): 33%
O=C(NCC1CCOCC1)c1n[nH]cc1NC(=O)c1c(F)cccc1F  remaining binding (binding; competition with immobilised ligand; 1 µM): 100%
c1ccc(N2CCN(Cc3nc4ccccc4[nH]3)CC2)nc1  remaining binding (cell-free assay; competition with immobilised ligand; 1 µM): 100%
CN(c1nccc(-c2cnn3ncccc23)n1)C1CC1  remaining binding (binding; 1 µM): 100%
C[C@@H](c1ccc(-n2cnc3c(N)ncnc32)cc1)N1CCc2nn(C)c(Cc3ccccc3)c2C1=O  remaining binding (binding; competition with immobilised ligand; 0.1 µM): 70%
Cc1cnc(Nc2ccc(C(=O)N3CCC(N4CCCC4)CC3)cc2)nc1-c1cc2ccccc2s1  remaining binding (binding; competition with immobilised ligand; 1 µM): 4.4%
N[C@H]1CCN(c2nccc(-c3cnn4ncccc34)n2)C1  remaining binding (binding; 1 µM): 100%
Nc1ncc2c(n1)-c1c([nH]c3ccc(C#CC4CC4)cc13)CCCC2  remaining binding (binding; competition with immobilised ligand; 1 µM): 92%
O=C(O)c1cc(-c2ccc(C3CCNCC3)cc2)c2ccc(-c3ccc(C(F)(F)F)cc3)cc2c1  remaining binding (cell-free assay; competition with immobilised ligand; 1 µM): 100%
CN(CCCC(F)(F)F)c1nccc(-c2cnn3ncccc23)n1  remaining binding (binding; 1 µM): 91%
O=C(N[C@H]1CCCCC/C=C\C2C[C@@]2(C(=O)O)NC(=O)[C@@H]2C[C@@H](Oc3ccncc3)CN2C1=O)OC1CCCC1 (stereo partly drawn)  remaining binding (cell-free assay; competition with immobilised ligand; 1 µM): 100%
c1cnn2ncc(-c3ccnc(N4CCC45COC5)n3)c2c1  remaining binding (binding; 1 µM): 100%
CN1CCN(c2cnc3c(C4CCN(C(=O)c5ccc(OC(F)(F)F)cc5N)CC4)ncnc3c2)CC1  remaining binding (cell-free assay; competition with immobilised ligand; 1 µM): 100%
COc1cnc(Nc2cccc(S(N)(=O)=O)c2)nc1N1CCN(c2ccccc2)CC1  remaining binding (binding; competition with immobilised ligand; 1 µM): 97%
